# Measured values taken from publication PMC8602434 (Drugs in R&D, 2021).
# Assays:
# [1] = Mouse pharmacokinetics, single sc or iv dose, plasma LC-MS; assay type: in vivo; details: for AUC∞: plasma LC-MS
# [2] = Healthy volunteers, single-dose arm, sc; assay type: in vivo; details: human; for half-life: t½
# Outline: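 Double-blind single abdominal sc injection at 0.1, 0.5, 1, 3 or 5 mg versus placebo. Cohorts of six or eight subjects; the 0.1 mg cohort had 4 active and 2 placebo. Serial blood sampling to 48 h post-dose. Plasma assayed by validated bioanalytical method. Noncompartmental analysis: Cmax, tmax, t½, AUC (linear trapezoidal to last quantifiable concentration), AUC∞, CL/F. AEs recorded.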
# [3] = both, plasma, sc, 0.1 mg, single 0.1 mg sc, mean (SD), n=4
# [4] = both, plasma, sc, 0.5 mg, single 0.5 mg sc, mean (SD), n=4
# [5] = both, plasma, sc, 1 mg, single 1.0 mg sc, mean (SD), n=6
# [6] = both, plasma, sc, 3 mg, single 3.0 mg sc, median, n=6
# [7] = both, plasma, sc, 5 mg, single 5.0 mg sc, mean (SD), n=6
# [8] = single 0.1 mg sc, geometric mean, n=4
# [9] = single 0.1 mg sc, mean (SD), n=4
# [10] = single 0.5 mg sc, geometric mean, n=2
# [11] = single 0.5 mg sc, geometric mean, n=4
# [12] = single 1.0 mg sc, geometric mean, n=6
# [13] = single 3.0 mg sc, mean (SD), n=6
# [14] = single 5.0 mg sc, geometric mean, n=6
# [15] = single 5.0 mg sc, mean (SD), n=6
smiles,measurement,setting,value
CCCC[C@H](NC(C)=O)C(=O)N[C@H]1CCC(=O)NC[C@@H](C(=O)N[C@@H](Cc2c[nH]c3ccccc23)C(N)=O)NC(=O)[C@H](CCCNC(=N)N)NC(=O)[C@@H](Cc2ccccc2)NC(=O)[C@H](Cc2c[nH]cn2)NC1=O [PL8177],F (bioavailability),[1]; 1 mg/kg sc versus iv,0.63
same,t½,[1]; single 1 mg/kg iv,12 min
same,AUC∞,[1]; single 1 mg/kg iv,753 ng·h/mL
same,Cmax,[1]; single 1 mg/kg sc,703 ng/mL
same,tmax,[1]; single 1 mg/kg sc,4.98 min
same,t½,[1]; single 1 mg/kg sc,15.6 min
same,AUC∞,[1]; single 1 mg/kg sc,476 ng·h/mL
same,Cmax,[1]; single 3 mg/kg sc,2440 ng/mL
same,tmax,[1]; single 3 mg/kg sc,15 min
same,t½,[1]; single 3 mg/kg sc,30 min
same,AUC∞,[1]; single 3 mg/kg sc,1727 ng·h/mL
same,AUC(0-t),"[2]; both, plasma, sc, 0.1 mg",2.7 ng·h/mL
same,tmax,"[2]; both, plasma, sc, 0.1 mg",36 min
same,AUC(0-inf),[2]; [3],3.5 ng·h/mL
same,CL/F,"[2]; both, plasma, sc, 0.1 mg, CL/F, single 0.1 mg sc, mean (SD), n=4",29.8 L/h
same,Cmax,"[2]; both, plasma, sc, 0.1 mg, Cmax, single 0.1 mg sc, mean (SD), n=4",2.3 ng/mL
same,Vd/F,"[2]; both, plasma, sc, 0.1 mg, Vd/F, single 0.1 mg sc, mean (SD), n=4",36.1 L
same,half-life,[2]; [3],54 min
same,AUC(0-t),"[2]; both, plasma, sc, 0.5 mg",19.9 ng·h/mL
same,tmax,"[2]; both, plasma, sc, 0.5 mg",30 min
same,AUC(0-inf),[2]; [4],22.4 ng·h/mL
same,CL/F,"[2]; both, plasma, sc, 0.5 mg, CL/F, single 0.5 mg sc, mean (SD), n=4",28.6 L/h
same,Cmax,"[2]; both, plasma, sc, 0.5 mg, Cmax, single 0.5 mg sc, mean (SD), n=4",8.2 ng/mL
same,Vd/F,"[2]; both, plasma, sc, 0.5 mg, Vd/F, single 0.5 mg sc, mean (SD), n=2",74.4 L
same,half-life,[2]; [4],168 min
same,AUC(0-t),"[2]; both, plasma, sc, 1 mg",40.3 ng·h/mL
same,tmax,"[2]; both, plasma, sc, 1 mg",36 min
same,AUC(0-inf),[2]; [5],46.2 ng·h/mL
same,CL/F,"[2]; both, plasma, sc, 1 mg, CL/F, single 1.0 mg sc, mean (SD), n=6",22.9 L/h
same,Cmax,"[2]; both, plasma, sc, 1 mg, Cmax, single 1.0 mg sc, mean (SD), n=6",17.4 ng/mL
same,Vd/F,"[2]; both, plasma, sc, 1 mg, Vd/F, single 1.0 mg sc, mean (SD), n=3",173 L
same,Vd/F,"[2]; both, plasma, sc, 1 mg, Vd/F, single 1.0 mg sc, median, n=3",186 L
same,half-life,[2]; [5],402 min
same,AUC(0-t),"[2]; both, plasma, sc, 3 mg",137 ng·h/mL
same,AUC(0-inf),[2]; [6],163 ng·h/mL
same,CL/F,"[2]; both, plasma, sc, 3 mg, CL/F, single 3.0 mg sc, mean (SD), n=6",19.3 L/h
same,CL/F,"[2]; both, plasma, sc, 3 mg, CL/F, single 3.0 mg sc, median, n=6",18.4 L/h
same,Cmax,"[2]; both, plasma, sc, 3 mg, Cmax, single 3.0 mg sc, median, n=6",49.1 ng/mL
same,Vd/F,"[2]; both, plasma, sc, 3 mg, Vd/F, single 3.0 mg sc, mean (SD), n=4",375 L
same,Vd/F,"[2]; both, plasma, sc, 3 mg, Vd/F, single 3.0 mg sc, median, n=4",394 L
same,half-life,"[2]; both, plasma, sc, 3 mg, single 3.0 mg sc, geometric mean, n=6",912 min
same,half-life,"[2]; both, plasma, sc, 3 mg, single 3.0 mg sc, mean (SD), n=6",1170 min
same,half-life,[2]; [6],738 min
same,AUC(0-t),"[2]; both, plasma, sc, 5 mg",226 ng·h/mL
same,tmax,"[2]; both, plasma, sc, 5 mg",48 min
same,AUC(0-inf),[2]; [7],240 ng·h/mL
same,CL/F,"[2]; both, plasma, sc, 5 mg, CL/F, single 5.0 mg sc, mean (SD), n=6",21.3 L/h
same,Cmax,"[2]; both, plasma, sc, 5 mg, Cmax, single 5.0 mg sc, mean (SD), n=6",87.8 ng/mL
same,Vd/F,"[2]; both, plasma, sc, 5 mg, Vd/F, single 5.0 mg sc, mean (SD), n=6",502 L
same,half-life,[2]; [7],978 min
same,Median time for last measurable concentration,[2]; 0.1-mg dose,2 h
same,Median time for last measurable concentration,[2]; 0.5-mg dose,6 h
same,Median time for last measurable concentration,[2]; 1-mg dose,16 h
same,Median time for last measurable concentration,[2]; 3-mg dose,30 h
same,Median time for last measurable concentration,[2]; 5-mg dose,48 h
same,AUC0–t,[2]; [8],2.6 ng·h/mL
same,AUC∞,[2]; [8],3.4 ng·h/mL
same,AUC∞/dose,[2]; [8],34.2 ng·h/mL/mg
same,CL/F,[2]; [8],29.2 L/h
same,Cmax,[2]; [8],2.2 ng/mL
same,Cmax/dose,[2]; [8],22.1 ng/mL/mg
same,t½,[2]; [8],0.8 h
same,AUC∞/dose,[2]; [9],34.9 (7.82) ng·h/mL/mg
same,Cmax/dose,[2]; [9],23.4 (10.1) ng/mL/mg
same,AUC0–t,"[2]; single 0.1 mg sc, median, n=4",2.6 ng·h/mL
same,AUC∞,"[2]; single 0.1 mg sc, median, n=4",3.5 ng·h/mL
same,AUC∞/dose,"[2]; single 0.1 mg sc, median, n=4",35.3 ng·h/mL/mg
same,CL/F,"[2]; single 0.1 mg sc, median, n=4",28.5 L/h
same,Cmax,"[2]; single 0.1 mg sc, median, n=4",1.9 ng/mL
same,Cmax/dose,"[2]; single 0.1 mg sc, median, n=4",18.9 ng/mL/mg
same,Vd/F,"[2]; single 0.1 mg sc, median, n=4",36.6 L
same,t½,"[2]; single 0.1 mg sc, median, n=4",0.8 h
same,AUC∞/dose,[2]; [10],50.4 ng·h/mL/mg
same,Vd/F,[2]; [10],74.1 L
same,AUC0–t,[2]; [11],16.8 ng·h/mL
same,AUC∞,[2]; [11],19.4 ng·h/mL
same,CL/F,[2]; [11],25.8 L/h
same,Cmax,[2]; [11],7.6 ng/mL
same,Cmax/dose,[2]; [11],15.3 ng/mL/mg
same,t½,[2]; [11],2.6 h
same,AUC∞/dose,"[2]; single 0.5 mg sc, mean (SD), n=2",59.9 (45.8) ng·h/mL/mg
same,Cmax/dose,"[2]; single 0.5 mg sc, mean (SD), n=4",16.4 (7.5) ng/mL/mg
same,AUC∞/dose,"[2]; single 0.5 mg sc, median, n=2",59.9 ng·h/mL/mg
same,Vd/F,"[2]; single 0.5 mg sc, median, n=2",74.4 L
same,AUC0–t,"[2]; single 0.5 mg sc, median, n=4",13.3 ng·h/mL
same,AUC∞,"[2]; single 0.5 mg sc, median, n=4",15 ng·h/mL
same,CL/F,"[2]; single 0.5 mg sc, median, n=4",33.6 L/h
same,Cmax,"[2]; single 0.5 mg sc, median, n=4",7.2 ng/mL
same,Cmax/dose,"[2]; single 0.5 mg sc, median, n=4",14.3 ng/mL/mg
same,t½,"[2]; single 0.5 mg sc, median, n=4",2.6 h
same,AUC∞/dose,"[2]; single 1.0 mg sc, geometric mean, n=3",35.4 ng·h/mL/mg
same,AUC0–t,[2]; [12],39.4 ng·h/mL
same,AUC∞,[2]; [12],44.9 ng·h/mL
same,CL/F,[2]; [12],22.3 L/h
same,Cmax,[2]; [12],16.7 ng/mL
same,Cmax/dose,[2]; [12],16.7 ng/mL/mg
same,t½,[2]; [12],6.1 h
same,AUC∞/dose,"[2]; single 1.0 mg sc, mean (SD), n=3",35.4 (1.8) ng·h/mL/mg
same,Cmax/dose,"[2]; single 1.0 mg sc, mean (SD), n=6",17.4 (5.0) ng/mL/mg
same,AUC∞/dose,"[2]; single 1.0 mg sc, median, n=3",34.5 ng·h/mL/mg
same,AUC0–t,"[2]; single 1.0 mg sc, median, n=6",39.2 ng·h/mL
same,AUC∞,"[2]; single 1.0 mg sc, median, n=6",45.5 ng·h/mL
same,CL/F,"[2]; single 1.0 mg sc, median, n=6",22.7 L/h
same,Cmax,"[2]; single 1.0 mg sc, median, n=6",18.3 ng/mL
same,Cmax/dose,"[2]; single 1.0 mg sc, median, n=6",18.3 ng/mL/mg
same,t½,"[2]; single 1.0 mg sc, median, n=6",6 h
same,AUC∞/dose,"[2]; single 3.0 mg sc, geometric mean, n=4",50.9 ng·h/mL/mg
same,Cmax/dose,"[2]; single 3.0 mg sc, geometric mean, n=6",17.8 ng/mL/mg
same,AUC∞/dose,"[2]; single 3.0 mg sc, mean (SD), n=4",51.3 (7.7) ng·h/mL/mg
same,AUC0–t,[2]; [13],138 (18.9) ng·h/mL
same,AUC∞,[2]; [13],158 (19.4) ng·h/mL
same,Cmax,[2]; [13],54.4 (11.3) ng/mL
same,Cmax/dose,[2]; [13],18.1 (3.8) ng/mL/mg
same,AUC∞/dose,"[2]; single 3.0 mg sc, median, n=4",51.1 ng·h/mL/mg
same,AUC0–t,"[2]; single 3.0 mg sc, median, n=6",138 ng·h/mL
same,Cmax/dose,"[2]; single 3.0 mg sc, median, n=6",16.4 ng/mL/mg
same,tmax,"[2]; single 3.0 mg sc, median, n=6",36 min
same,AUC0–t,[2]; [14],224 ng·h/mL
same,AUC∞,[2]; [14],237 ng·h/mL
same,AUC∞/dose,[2]; [14],47.5 ng·h/mL/mg
same,CL/F,[2]; [14],21.1 L/h
same,Cmax,[2]; [14],83.4 ng/mL
same,Cmax/dose,[2]; [14],16.7 ng/mL/mg
same,t½,[2]; [14],16.1 h
same,AUC∞/dose,[2]; [15],48.0 (7.4) ng·h/mL/mg
same,Cmax/dose,[2]; [15],17.6 (6.2) ng/mL/mg
same,AUC0–t,"[2]; single 5.0 mg sc, median, n=6",235 ng·h/mL
same,AUC∞,"[2]; single 5.0 mg sc, median, n=6",246 ng·h/mL
same,AUC∞/dose,"[2]; single 5.0 mg sc, median, n=6",49.2 ng·h/mL/mg
same,CL/F,"[2]; single 5.0 mg sc, median, n=6",20.3 L/h
same,Cmax,"[2]; single 5.0 mg sc, median, n=6",80.9 ng/mL
same,Cmax/dose,"[2]; single 5.0 mg sc, median, n=6",16.2 ng/mL/mg
same,Vd/F,"[2]; single 5.0 mg sc, median, n=6",496 L
same,t½,"[2]; single 5.0 mg sc, median, n=6",17.3 h
same,Overall tolerability,[2]; single and multiple ascending sc doses,well tolerated
same,Time after dosing at which PL8177 was first measurable in plasma,[2]; single sc dose,15 min
same,Persistence of measurable PL8177 in plasma,"[2]; single sc dose, at higher doses",up to 48 h
same,"AEs leading to study discontinuation, serious AEs, or severe AEs",[2]; single-dose arm,no reports
same,Dose linearity for AUC∞ and Cmax,[2]; single-dose arm,inconclusive
same,Intact drug excreted in the urine,[2]; single-dose arm,≤ 1%
same,Time after dosing at which Cmax was generally reached (tmax),[2]; single-dose arm,30 to 45 min
